Experimental data from article PMC9362842 (Bioconjugate chemistry, 2022).
Read-outs that look alike come from different tables or passages of the source. Marks after values point to notes of the source that are not given here.

Assays:
[1] = Hydrolytic stability of the -NCS group in pH 9.1 NaHCO3 buffer; assay type: physicochemical
[2] = assay type: physicochemical; conditions: pH 7.4, 25 °C, I = 0.1 M KCl; for pLa (−log [M]free): [M]total = 10^−6 M, [L]total = 10^−5 M
In short: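 Protonation constants of the free chelator are first determined by pH potentiometric titration (25 °C, 0.1 M KCl ionic strength), then La³⁺ stability constants (log KLaL) by the same method, all in triplicate. The fifth and sixth protonation constants are not determined over the pH ranges used. Conditional constants and pLa at pH 7.4 are calculated from the protonation and stability constants.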

[3] = cited from earlier work
[4] = cited from earlier work; remark: listed apart in the source
[5] = biological target: GPC3 (Homo sapiens, UniProt P51654); experiment: Bio-layer interferometry; assay type: binding; conditions: BLI, immobilized GPC3 antigen, global fit
[6] = test system: HepG2 (GPC3+) xenografts; assay type: in vivo, athymic nude mice; conditions: 100 nCi

## O=C(O)c1cccc(CN2CCOCCOCCN(Cc3cc(N=C=S)cc(C(=O)O)n3)CCOCCOCC2)n1 [H2macropa-NCS]
[1]; buffer, pH 9.1
  t1/2 of -NCS hydrolysis to the amine: 1.25 h
[1]; pH 9.1 NaHCO3 buffer, room temperature
  time to complete hydrolysis to the amine: approximately 5 h

## O=C(O)c1cccc(CN2CCOCCOCCN(Cc3cccc(C(=O)O)n3)CCOCCOCC2)n1 [H2macropa]
[2]
  pLa (−log [M]free): 15.58
  log K´La (conditional stability constant): 14.63
[3]; 0.1 M KCl
  log KLaHL: 2.28(3) ^ c
[4]; 0.1 M KCl
  log K1 (protonation constant): 7.41(1)^c
  log K2 (protonation constant): 6.85(1)^c
  log K3 (protonation constant): 3.32(1)^c
  log K4 (protonation constant): 2.36(1)^c
  log K5 (protonation constant): 1.69(1)^c

## O=C(O)CN1CCN(CC(=O)O)CCN(CC(=O)O)CCN(CC(=O)O)CC1 [H4DOTA, tetraazacyclododecane-1,4,7,10-tetraacetic acid]
[2]
  pLa (−log [M]free): 16.62
  log K´La (conditional stability constant): 15.67
[3]; 0.1 M KCl
  log KLaHL: 2.5(2) ^ d
  log KLaL (La^3+ stability constant): 21.7(1) ^ d
[4]; 0.1 M KCl
  log K1 (protonation constant): 11.14^d
  log K2 (protonation constant): 9.69^d
  log K3 (protonation constant): 4.84^d
  log K4 (protonation constant): 3.95^d

## O=C(O)CN(CCN(CC(=O)O)CC(=O)O)CC(=O)O [H4EDTA, ethylenediamine tetraacetic acid]
[2]
  pLa (−log [M]free): 13.62
  log K´La (conditional stability constant): 12.67
[3]; 0.1 M
  log KLaHL: 2.24 ^ e
  log KLaL (La^3+ stability constant): 15.46 ^ e
[4]; 0.1 M
  log K1 (protonation constant): 10.17^e
  log K2 (protonation constant): 6.11^e
  log K3 (protonation constant): 2.68^e
  log K4 (protonation constant): 2.00^e
  log K5 (protonation constant): 1.5^e

## O=C(O)CN(CCN(CC(=O)O)CC(=O)O)CCN(CC(=O)O)CC(=O)O [H5DTPA, diethylenetriamine pentaacetic acid]
[2]
  pLa (−log [M]free): 16.22
  log K´La (conditional stability constant): 15.27
[3]; 0.1 M
  log KLaL (La^3+ stability constant): 19.48 ^ e
[4]; 0.1 M
  log K1 (protonation constant): 10.45^e
  log K2 (protonation constant): 8.53^e
  log K3 (protonation constant): 4.28^e
  log K4 (protonation constant): 2.65^e
  log K5 (protonation constant): 1.82^e

## GC33-BZM: H2BZmacropa-NCS conjugate of the antibody GC33
[5]
  Kd: 0.19 nM

## GC33: glypican-3 (GPC3)-targeting antibody codrituzumab
[5]
  Kd: 0.042 nM

## [^225Ac]Ac-GC33-BZM: ^225Ac-labeled GC33-BZM antibody radioconjugate
[6]; 48 and 96 h
  tumor uptake compared with ^225Ac[Ac]-GC33-M: effectively indistinguishable
[6]; 48 and 96 h post-injection
  tumor uptake: clear, specific tumor uptake
